Screens deposited in PubChem BioAssay by several laboratories.
A selection: hits, their analogues and other compounds. The true share with any hit is near 1.8%.
AI-2 QS mod: modulates the Vibrio harveyi AI-2 quorum sensing system; Vibrio harveyi JMH597 AI-2 luminescence/OD600 ratio, 9 h; hits give low values; strain lacks LuxN and CqsS sensors; 0 = neutral-control median; activity change, % at 7.5 µM; actives 0.4% (n = 300,000); in the data active = activity change below about -75%, passing the limit was not always enough; inconclusive = no clear call, values can overlap the other calls;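 note: luminescence divided by OD600 gain over 9 h not by final OD600 alone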
Bfl-1 A1 inh: inhibitors of the anti-apoptotic protein A1, read as caspase activation; caspase activation, % (test concentration not listed); MEF A1-2A-BIM cells, Caspase-Glo 3/7 luminescence, 3 h; percent of clofoctol response, vehicle zero; actives 0.066% (n = 330,000);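 active = over half of replicate activation scores above 10%, or exactly half above 10 with the replicate mean above 10; inconclusive = replicate mean below 10 yet half the replicates above 10; inactive = over half of replicates below 10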
LANA-H2B inh: blocks KSHV LANA binding to histone H2A/H2B | Q9QR71 | cell-free LANA-H2A/H2B peptide, fluorescence polarization | inhibition, % (no concentration beside the values) | actives 0.6% (n = 320,000) | AID 2629; in the data active = inhibition mostly above about 10%, no sharp cut-off; inactive = mostly below about 6.7%
Target sequence (Q9QR71 whole entry, looked up): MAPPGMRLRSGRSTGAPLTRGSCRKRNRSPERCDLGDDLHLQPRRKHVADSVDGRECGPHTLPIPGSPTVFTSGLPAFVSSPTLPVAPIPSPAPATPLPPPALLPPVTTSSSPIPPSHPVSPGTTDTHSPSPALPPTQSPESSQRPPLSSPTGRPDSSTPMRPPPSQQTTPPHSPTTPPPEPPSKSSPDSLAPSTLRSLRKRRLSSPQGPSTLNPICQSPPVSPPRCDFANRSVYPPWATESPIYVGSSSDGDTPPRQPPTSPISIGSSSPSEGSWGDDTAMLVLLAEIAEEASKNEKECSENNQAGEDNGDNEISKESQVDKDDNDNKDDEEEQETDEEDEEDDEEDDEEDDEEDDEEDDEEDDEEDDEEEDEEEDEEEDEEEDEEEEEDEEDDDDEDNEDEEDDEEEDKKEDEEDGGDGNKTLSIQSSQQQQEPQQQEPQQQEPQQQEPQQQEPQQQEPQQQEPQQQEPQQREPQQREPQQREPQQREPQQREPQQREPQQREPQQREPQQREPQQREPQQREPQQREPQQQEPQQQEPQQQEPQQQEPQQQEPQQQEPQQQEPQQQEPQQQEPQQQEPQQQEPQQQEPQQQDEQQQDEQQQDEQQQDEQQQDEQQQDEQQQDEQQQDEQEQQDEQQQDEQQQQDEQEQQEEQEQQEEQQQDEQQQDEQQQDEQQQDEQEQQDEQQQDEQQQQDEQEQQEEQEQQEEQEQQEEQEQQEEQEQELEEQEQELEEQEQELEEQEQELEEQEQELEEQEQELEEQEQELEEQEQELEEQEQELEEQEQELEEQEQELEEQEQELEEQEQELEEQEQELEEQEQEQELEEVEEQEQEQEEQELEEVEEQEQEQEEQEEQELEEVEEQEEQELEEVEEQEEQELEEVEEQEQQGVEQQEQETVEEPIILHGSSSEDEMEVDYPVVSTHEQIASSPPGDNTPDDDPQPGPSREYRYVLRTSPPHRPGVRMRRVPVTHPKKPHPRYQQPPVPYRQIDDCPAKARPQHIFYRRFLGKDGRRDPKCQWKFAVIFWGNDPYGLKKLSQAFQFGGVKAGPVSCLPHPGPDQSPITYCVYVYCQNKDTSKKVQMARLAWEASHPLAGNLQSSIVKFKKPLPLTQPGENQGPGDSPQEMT
HDAC3 inhib: human HDAC3 inhibition. O15379. recombinant HDAC3, fluorogenic peptide/trypsin coupled, fluorescence. inhibition, % at 8.3 µM. actives 0.15% (n = 320,000). AID 2718; in the data active = inhibition above about 26%, passing the limit was not always enough; inconclusive = no clear call, values can overlap the other calls
HKDC1 inh: blocks human hexokinase HKDC1 activity. Q2TB90. recombinant HKDC1, G6PDH/diaphorase resazurin coupled fluorescence. inhibition, % at 20 µM. actives 0.16% (n = 340,000);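 active = inhibition above about 35% when tested at 20 µM, limit read from the data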
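Test system: recombinant HKDC1 (HK5) hexokinase enzyme, produced in-house / Doses: 20 µM test compound, 1% DMSO / Timing: 90 min, room temperature / Detection: G6PDH/diaphorase-coupled fluorescence, 1 mM NADP, 100 µM resazurin, 525/613 nm / Control set: DMSO wells with and without enzyme mix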
ATG4B inhibitor: blocks human ATG4B protease cleavage of LC3 substrate | ATG4B cleavage of LC3-PLA2, NBD-HPC fluorescence, 1 h | actives 0.51% (n = 340,000) | inhibition, % at 8.33 µM; in the data active = inhibition above about 40%
JMH597 growth: retest: inhibitors of Vibrio harveyi JMH597 growth. shares compounds with AI-2 QS mod. OD600 absorbance, 9 h; lacks LuxN and CqsS sensors. growth inhibition, % at 7.5 µM. actives 1% (n = 750). AID 2726;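 active = every replicate shows growth inhibition above 50%; inconclusive = at least half, but not all, replicates pass that cutoff; inactive = fewer than half of replicates pass it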
BB721 lum counter: retest counter-screen: luminescence loss in constitutive-on quorum sensing strain BB721. Vibrio harveyi BB721 luminescence, 9 h. AID 2727. shares compounds with AI-2 QS mod. inhibition, % at 7.5 µM. actives 95% (n = 750);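 active = inhibition above about 80% in every replicate, not just on average, limit read from the data; inconclusive = at least half of replicates past the limit, but not all; inactive = fewer than half of replicates past the limit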
BB721 growth: retest: inhibitors of Vibrio harveyi BB721 growth | growth inhibition, % at 7.5 µM | shares compounds with AI-2 QS mod | actives 3% (n = 750) | AID 2728 | OD600 absorbance, 9 h;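 active = every replicate shows growth inhibition above 50%; inconclusive = at least half but not all replicates above 50% inhibition; inactive = under half of replicates above 50% inhibition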
JMH597 AI-2 mod: Vibrio harveyi AI-2 signaling luminescence modulation – JMH597 strain, confirmation; Vibrio harveyi JMH597 AI-2 quorum sensing luminescence, 9 h; luxN and CqsS knockout, AI-2 only; AID 2736; shares compounds with AI-2 QS mod; actives 97% (n = 750); inhibition, % at 7.5 µM;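 active = every replicate shows more than 75% inhibition of signal versus neutral control wells; inconclusive = half to three quarters of replicates exceed 75% inhibition; inactive = fewer than half of replicates exceed 75% inhibition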
Numbers stand for hits; i = inactive; ? = inconclusive; nt = no result shown.

SMILES	AI-2 QS mod	Bfl-1 A1 inh	LANA-H2B inh	HDAC3 inhib	HKDC1 inh	ATG4B inhibitor	JMH597 growth	BB721 lum counter	BB721 growth	JMH597 AI-2 mod
CCN1CCN(S(=O)(=O)c2cc(C(=O)O)ccc2Cl)CC1	i	i	i	i	i	i	nt	nt	nt	nt
Fc1ccccc1CSc1nnc(-c2ccccc2)o1	-93	i	i	i	i	i	i	98	i	98
O=C(NCc1ccccc1)c1cc2ccccc2o1	-86	i	i	i	i	i	i	94	i	95
N/C(=N\OC(=O)Cc1ccc(Cl)cc1)c1ccccn1	-87	i	i	i	i	i	i	91	i	93
CCCC(C)c1nnc(NC(=O)CCS(=O)(=O)Cc2ccccc2)s1 (stereo not given)	i	i	i	i	i	i	nt	nt	nt	nt
Nc1ccc(S(=O)(=O)Nc2ccc(Cl)nn2)cc1	i	i	i	i	i	i	nt	nt	nt	nt
CCN(CC)S(=O)(=O)c1ccc(Oc2cccc(C(C)=O)c2)nc1	-85	i	i	i	i	i	i	95	i	96
CC(O)/C=C/c1cccc[n+]1C (stereo not given)	nt	i	i	i	i	i	nt	nt	nt	nt
CC(=O)Nc1ccc(C(=O)OCc2ccc(F)cc2)cc1	-83	i	i	i	i	i	i	93	i	92
Cc1ccc(-c2nc(-c3ccc(Cl)cc3)sc2CC(=O)O)c(C)c1	i	i	i	i	i	i	nt	nt	nt	nt
CC(=O)Nc1ccc(NC(=O)Cn2cc3c(n2)CCCC3)cc1	i	i	i	i	i	i	nt	nt	nt	nt
Clc1ccc2oc(SCc3cccnc3)nc2c1	-81.1	i	i	i	i	i	i	96.8	i	96.5
COc1ccc(C(=O)Cn2nnc(-c3cccs3)n2)cc1	-81	i	i	i	i	i	i	93	i	96
c1ccc(CSc2nnc(-c3ccncc3)o2)cc1	-88	i	i	i	i	i	i	95	i	96
C#CCN1[C@@H]2CCN(C2)c2cc(Br)ccc2S1(=O)=O	nt	nt	nt	nt	i	nt	nt	nt	nt	nt
CC(C)C(=O)N[C@@H]1c2ccccc2CC[C@@H]1OCc1ccccc1	nt	nt	nt	nt	i	i	nt	nt	nt	nt
Cc1cccc(NC(=O)CO/N=C/c2ccc3c(c2)OCO3)c1	-89	i	i	i	i	i	i	96	i	97
CC(C)(C)OC(=O)N[C@@H](Cc1ccccc1)C(=O)N[C@@H](CO)[C@H](O)[C@@H]1C[C@@H]1C(=O)NC1CCCCC1	nt	i	i	i	i	i	nt	nt	nt	nt
O=C1COc2ccc(C(=O)COC(=O)Cc3ccsc3)cc2N1	-85	i	i	i	i	i	i	95	i	97
O=S(=O)(/C=C/c1ccccc1)N1CCN(c2nc(-c3cccnc3)nc3ccccc23)CC1	i	i	i	i	i	i	nt	nt	nt	nt
Cc1ccc(NC(=O)Cn2nnc3ccccc3c2=O)cc1C	-93.2	i	i	i	i	i	i	98.9	i	99.3
O=C(COC(=O)CCc1nc2ccccc2n1-c1ccccc1)Nc1cccc(Cl)c1	i	i	i	i	i	i	nt	nt	nt	nt
O=c1c(Cl)c(Cl)cnn1Cc1nnc(-c2ccc(Cl)cc2)o1	-91	nt	nt	nt	i	i	i	98	i	99
CCc1ccc2nc(NC(=O)CSCc3c(C)noc3C)sc2c1	-90	i	i	i	i	i	i	94	i	96
CCC(=Cc1ccccc1OC)c1ccncc1	nt	nt	nt	nt	i	i	nt	nt	nt	nt
SMILES	AI-2 QS mod	Bfl-1 A1 inh	LANA-H2B inh	HDAC3 inhib	HKDC1 inh	ATG4B inhibitor	JMH597 growth	BB721 lum counter	BB721 growth	JMH597 AI-2 mod
NC(=NCc1ccccc1)C(N=Nc1ccccc1)C(=O)NCc1ccccc1 (stereo not given)	nt	nt	nt	nt	i	i	nt	nt	nt	nt
O=C(O)c1cccnc1Sc1ccc(Br)cc1	-84	i	i	i	i	i	i	97	i	97
COc1ccc2nc3cc(Cl)ccc3c(Nc3ccc(O)c(CN4CCN(C)CC4)c3)c2c1	nt	nt	nt	nt	i	i	nt	nt	nt	nt
COc1ccc(CCN2C(=O)CC(C(N)=O)SC2=Nc2ccccc2)cc1OC (stereo not given)	i	i	i	i	i	i	nt	nt	nt	nt
CC1=NN(c2ccc(Cl)cc2)C(=O)/C1=C\c1cccn1-c1ccc(S(N)(=O)=O)cc1	i	i	i	i	i	i	nt	nt	nt	nt
CC(=O)Nc1ccc(S(=O)(=O)Nc2ccc3c(c2)OCCO3)cc1Cl	-97.4	i	i	i	i	i	i	99.4	i	99.6
CC1CN(C=O)CC(C)N1CCN1C(C)CN(C=O)CC1C (stereo not given)	nt	nt	nt	nt	i	i	nt	nt	nt	nt
COc1ccc(Cc2nc(-c3cccc(C)c3)no2)cc1	-80.4	i	i	i	i	i	i	94.1	i	96.0
CC(OC(=O)C1=COCCO1)C(=O)Nc1ncc(Cl)cc1Cl (stereo not given)	nt	nt	nt	nt	i	i	nt	nt	nt	nt
c1ccc2oc(SCc3cn4ccccc4n3)nc2c1	-78	i	i	i	i	i	i	92	i	95
CN(C)CCCN(C(=O)c1ccc([N+](=O)[O-])s1)c1nc2cc3c(cc2s1)OCCO3	i	i	i	i	i	i	nt	nt	nt	nt
COC(=O)c1cccc(NC(=O)Cn2nnc3ccccc32)c1	-83.6	i	i	i	i	i	i	89.5	i	92.8
O=C(CO/N=C/c1ccc2c(c1)OCO2)Nc1cccc(Br)c1	-89	i	i	i	i	i	i	98	i	98
Cc1ccc(Cn2cc(-c3ccccc3)nn2)cc1	-95	i	i	i	i	i	i	98	i	99
CC(C)(C)C(=O)Cn1nnc(-c2ccc(C(F)(F)F)cc2)n1	-80	i	i	i	i	i	i	90	i	93
O=C(Nc1cnn(Cc2ccc(F)cc2)c1)c1cnccn1	-95.2	i	i	i	i	i	i	97.7	i	98.4
Cc1cc(NC(=O)C2CCCN2C(=O)Nc2c(C)cccc2C)ccc1-n1cnnn1 (stereo not given)	i	i	i	i	i	i	nt	nt	nt	nt
Cn1c(N)c(C(=O)COC(=O)CNC(=O)c2ccc(Cl)cc2Cl)c(=O)n(C)c1=O	nt	nt	nt	nt	i	i	nt	nt	nt	nt
COC(=O)CSc1nnc(CNC(=O)c2cccs2)n1-c1cccc(C)c1	i	nt	nt	nt	i	i	nt	nt	nt	nt
